The values below come from ChEMBL document CHEMBL3525996, “Deuterium isotope effects on drug pharmacokinetics. I. System-dependent effects of specific deuteration with aldehyde oxidase cleared drugs” (Drug Metab Dispos, 2012).

In data set [1] the test system is aldehyde oxidase. In words: Activity of guinea pig cytosolic aldehyde oxidase. The conditions noted are these: cytosol (aldehyde oxidase).
A short description of data set [2]: Half life in Sprague-Dawley rat at 2.5 mg/kg, po. To be noted: in vivo. Also noted: dose 2.5 mg/kg, route oral. It counts as ADME, organism-based. Put shortly: (§1)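 Male Hartley guinea pigs (325–350 g) or male Sprague-Dawley rats (250–300 g) received a 1:1 deuterio/proto mixture. Oral dose was ~5 mg/kg total (2.5 mg/kg per isotopomer) in water; IV bolus via the jugular vein was ~2 mg/kg total (1 mg/kg per isotopomer) in saline. Carotid blood was drawn between 10 min and 6 h, and plasma was assayed by LC-MS/MS. AUC and t1/2 cover only the first to last measured time points.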

Data set [3] in a line: AUC in Sprague-Dawley rat at 1 mg/kg, iv. To be noted: plasma. The format is ADME, organism-based. Also noted: dose 1 mg/kg, route intravenous. Put shortly: as §1
Data set [4] can be described thus: AUC in Hartley guinea pig at 1 mg/kg, iv. The format is ADME, organism-based, Cavia porcellus. Set-up: dose 1 mg/kg, route intravenous. The conditions noted are these: plasma. In outline: as §1
Data set [5] is described as follows: Cmax in Sprague-Dawley rat at 2.5 mg/kg, po. The format is ADME, organism-based. Also noted: dose 2.5 mg/kg, route oral. To be noted: in vivo. Put shortly:
as §1

Data set [6] in a line: Half life in Sprague-Dawley rat at 1 mg/kg, iv. The format is ADME, organism-based. Set-up: dose 1 mg/kg, route intravenous. The conditions noted are these: in vivo. In outline: as §1
The nature of data set [7]: AUC in Sprague-Dawley rat at 2.5 mg/kg, po. It counts as ADME, organism-based. Set-up: dose 2.5 mg/kg, route oral. The conditions noted are these: plasma. Put shortly: as §1
The nature of data set [8]: Half life in Hartley guinea pig at 2.5 mg/kg, po. The format is ADME, organism-based, Cavia porcellus. Also noted: dose 2.5 mg/kg, route oral. The conditions noted are these: in vivo. In outline:
as §1

A short description of data set [9]: Half life in Hartley guinea pig at 1 mg/kg, iv. It counts as ADME, organism-based, Cavia porcellus. To be noted: in vivo. Set-up: dose 1 mg/kg, route intravenous. In outline: as §1
Data set [10] is described as follows: Cmax in Hartley guinea pig at 2.5 mg/kg, po. It counts as ADME, organism-based, Cavia porcellus. Set-up: dose 2.5 mg/kg, route oral. The conditions noted are these: in vivo. In outline: as §1
Data set [11] is described as follows: AUC in Hartley guinea pig at 2.5 mg/kg, po. The format is ADME, organism-based, Cavia porcellus. Also noted: dose 2.5 mg/kg, route oral. The conditions noted are these: plasma. In outline: as §1
The nature of data set [12]: AUC in Hartley guinea pig at 5 mg/kg, po. The format is ADME, organism-based, Cavia porcellus. Set-up: dose 5 mg/kg, route oral. To be noted: plasma. Put shortly: (§2)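 A 1:1 deuterio/proto mixture, ~10 mg/kg total (5 mg/kg per isotopic form), was given orally in water or as an IV bolus via the jugular vein in saline. Animals were male Hartley guinea pigs (325–350 g) or male Sprague-Dawley rats (250–300 g). Carotid blood was sampled from 10 min to 6 h, and plasma was analysed by LC-MS/MS MRM. AUC and t1/2 were calculated between the first and last measured points.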

Data set [13] can be described thus: AUC in Hartley guinea pig at 5 mg/kg, iv. The format is ADME, organism-based, Cavia porcellus. The conditions noted are these: plasma. Set-up: dose 5 mg/kg, route intravenous. In outline: as §2
Data set [14] is described as follows: Cmax in Hartley guinea pig at 5 mg/kg, po. The format is ADME, organism-based, Cavia porcellus. Also noted: dose 5 mg/kg, route oral. To be noted: in vivo. In outline:
as §2

Data set [15] is described as follows: AUC in Sprague-Dawley rat at 5 mg/kg, po. The conditions noted are these: plasma. The format is ADME, organism-based. Also noted: dose 5 mg/kg, route oral. In outline:
as §2

The nature of data set [16]: Cmax in Sprague-Dawley rat at 5 mg/kg, po. Also noted: dose 5 mg/kg, route oral. It counts as ADME, organism-based. The conditions noted are these: in vivo. Put shortly: as §2
The nature of data set [17]: AUC in Sprague-Dawley rat at 5 mg/kg, iv. The format is ADME, organism-based. Set-up: dose 5 mg/kg, route intravenous. To be noted: plasma. In outline: as §2

A word on the Km: it is the concentration of substrate that gives half-maximal velocity. For `c1ccc2ncccc2c1` [QUINOLINE], the Km in data set [1] worked out at 212 µM.
As usually defined, the half-life is the time needed for the level to fall by half in the phase considered. In general, AUC refers to concentration integrated over time. As a reminder, the Cmax is the maximum level reached in the sampled fluid or tissue. Consider `[2H]c1ccc2c(-n3ncc(C(=O)NC(=N)N)c3C3CC3)cccc2n1`, for which the half-life in data set [2] is 18 min; in [6] it was 30 min; in data set [8] it was 30 min; in [9], 30 min. Besides, the exposure (AUC) in [3] worked out at 77.4 ng·h/mL; in [4], 40.7 ng·h/mL; in data set [7], 12.7 ng·h/mL; in data set [11], 25.7 ng·h/mL. Also, the results for the maximum concentration (Cmax) in data set [5] and in [10] were 18.4 ng/mL and 23.3 ng/mL, respectively.
Regarding `CCNC(=O)OC1CCN(c2nncc3cc(OC)c(OC)cc23)CC1` [CARBAZERAN], the AUC was 4.25 ng·h/mL in data set [12], 35.6 ng·h/mL in [13], 1630 ng·h/mL in data set [15] and 509 ng·h/mL in data set [17]. For the same molecule, the Cmax in [14] came to 9.8 ng/mL; in data set [16], 1150 ng/mL.
With `N=C(N)NC(=O)c1cnn(-c2cccc3ncccc23)c1C1CC1` [ZONIPORIDE], the half-life in data set [2] is 18 min; in [6], 24 min; in [8], 30 min; in data set [9], 30 min. In addition, the AUC in [3] turned out to be 74.4 ng·h/mL; in data set [4], 23.2 ng·h/mL; in data set [7], 19.7 ng·h/mL; in data set [11] it was 22.2 ng·h/mL. In addition, the values for the Cmax in data set [5] and in data set [10] were 24.7 ng/mL and 26.5 ng/mL, respectively.
For the molecule `[2H]c1nnc(N2CCC(OC(=O)NCC)CC2)c2cc(OC)c(OC)cc12`, the AUC stood at 96 ng·h/mL in data set [12], 206 ng·h/mL in [13], 3720 ng·h/mL in [15] and 1270 ng·h/mL in data set [17]. Besides, the results for the Cmax in data set [14] and in [16] were 161 ng/mL and 1770 ng/mL, respectively.
As to `[2H]c1ccc2ccccc2n1`, in data set [1], the Km was determined as 193 µM.
